Reference: ChEMBL document CHEMBL1150301, “Structure-activity relationship studies on N'-aryl carbohydrazide P2X7 antagonists” (J Med Chem, 2008)

What was measured:
[1] = biological target: T1, P2X purinoceptor 7 (Rattus norvegicus, UniProt Q64663); test: Antagonist activity at rat recombinant P2X7 receptor expressed in human 1321N1 cells assessed as benzoyl-ATP-induced calcium flux by FLIPR assay; format: functional, cell-based
T1 sequence (Q64663 whole entry): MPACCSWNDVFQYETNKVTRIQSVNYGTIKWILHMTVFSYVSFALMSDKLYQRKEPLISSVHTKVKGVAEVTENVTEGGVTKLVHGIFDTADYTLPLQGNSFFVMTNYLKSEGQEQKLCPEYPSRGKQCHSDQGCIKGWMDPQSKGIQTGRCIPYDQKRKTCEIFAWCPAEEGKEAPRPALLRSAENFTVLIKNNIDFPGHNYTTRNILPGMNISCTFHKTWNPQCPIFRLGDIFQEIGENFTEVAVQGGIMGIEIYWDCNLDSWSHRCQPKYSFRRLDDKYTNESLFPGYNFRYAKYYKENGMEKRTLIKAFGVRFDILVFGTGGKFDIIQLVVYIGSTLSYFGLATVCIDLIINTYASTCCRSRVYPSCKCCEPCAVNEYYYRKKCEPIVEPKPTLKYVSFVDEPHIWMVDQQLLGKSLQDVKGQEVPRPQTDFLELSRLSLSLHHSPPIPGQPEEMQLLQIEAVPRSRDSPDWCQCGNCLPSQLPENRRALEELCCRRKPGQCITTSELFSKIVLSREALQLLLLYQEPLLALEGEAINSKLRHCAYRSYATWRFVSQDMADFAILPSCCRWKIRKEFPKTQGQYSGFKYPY
Method in brief: (§1)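 The human or rat P2X7 was stably transfected into 1321N1 astrocytoma cells, which lack endogenous P2X function. Cells were loaded with Fluo-4 and given a 5 min antagonist pretreatment before BzATP challenge. Ca2+ flux was read on FLIPR. Results are pIC50 ± SEM, n = 2, or ≥3 where marked.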

[2] = biological target: T2, P2X purinoceptor 7 (Homo sapiens, UniProt Q99572); test: Antagonist activity at human recombinant P2X7 receptor expressed in human 1321N1 cells assessed as benzoyl-ATP-induced calcium flux by FLIPR assay; format: functional, cell-based; method in brief: as §1
T2 sequence (Q99572 whole entry): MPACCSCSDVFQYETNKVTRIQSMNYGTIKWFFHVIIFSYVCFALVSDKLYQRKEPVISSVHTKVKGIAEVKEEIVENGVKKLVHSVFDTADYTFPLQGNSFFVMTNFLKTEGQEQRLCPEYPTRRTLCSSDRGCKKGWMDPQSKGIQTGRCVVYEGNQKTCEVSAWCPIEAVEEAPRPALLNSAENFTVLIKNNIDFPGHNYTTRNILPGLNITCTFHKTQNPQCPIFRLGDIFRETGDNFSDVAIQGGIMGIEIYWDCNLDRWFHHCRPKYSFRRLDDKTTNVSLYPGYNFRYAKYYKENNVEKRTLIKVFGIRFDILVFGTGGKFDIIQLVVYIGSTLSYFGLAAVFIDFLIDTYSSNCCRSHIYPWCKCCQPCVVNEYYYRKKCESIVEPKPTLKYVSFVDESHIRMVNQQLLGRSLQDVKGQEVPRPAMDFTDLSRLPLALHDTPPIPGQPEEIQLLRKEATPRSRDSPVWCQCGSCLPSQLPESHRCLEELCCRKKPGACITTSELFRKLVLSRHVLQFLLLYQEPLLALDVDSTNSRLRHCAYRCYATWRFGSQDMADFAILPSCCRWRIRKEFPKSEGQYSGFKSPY

[3] = test system: Rattus norvegicus; test: Half life in rat at 5 umol/kg, ip; format: ADME, organism-based; conditions: in vivo
Method in brief: (§2)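 Rats were dosed iv or ip at 5 µmol/kg in 10% DMSO/90% PEG. Plasma PK parameters were derived: Vβ, Clp, Cmax, Tmax, AUC, t1/2 and F.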

[4] = biological target: T2, P2X purinoceptor 7; test: Antagonist activity at human recombinant P2X7 receptor expressed in differentiated human THP1 cells assessed as inhibition of benzoyl-ATP-induced IL1-beta release by ELISA; format: functional, cell-based, THP-1
Method in brief: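 THP-1 cells were differentiated with LPS and IFNγ. Compound was present while cells were stimulated with BzATP for 30 min. Released IL-1β was quantified by ELISA kit. Results are given as pIC50.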

[5] = Bioavailability in rat at 5 umol/kg, ip; format: ADME, organism-based; conditions: in vivo; method in brief: as §2
[6] = test system: Rattus norvegicus; test: AUC in rat at 5 umol/kg, ip; format: ADME, organism-based, Plasma; conditions: in vivo; method in brief: as §2
[7] = Half life in rat at 5 umol/kg, iv; format: ADME, organism-based; conditions: in vivo; method in brief: as §2
[8] = test system: Rattus norvegicus; test: Cmax in rat at 5 umol/kg, ip; format: ADME, organism-based; set-up: dose 5 umol/kg, route intraperitoneal; conditions: in vivo; method in brief: as §2
[9] = test system: Rattus norvegicus; test: Reversal of neuropathic pain in ip dosed L5/L6 spinal nerve tight ligation rat model assessed as paw withdrawal threshold; format: functional
Method in brief: (§3)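 L5/L6 spinal nerve tight ligation was done 7–14 days before testing. Mechanical allodynia was measured with von Frey filaments before dosing, and rats with threshold <5 g were kept. Rats were retested 30 min after ip dosing at 30–300 µmol/kg. Reversal on the ipsilateral side was expressed relative to the contralateral side, and ED50 was derived.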

[10] = test system: Rattus norvegicus; test: AUC in rat at 5 umol/kg, iv; format: ADME, organism-based, Plasma; conditions: in vivo; method in brief: as §2
[11] = test system: Rattus norvegicus; test: Reversal of neuropathic pain in L5/L6 spinal nerve tight ligation rat model assessed as paw withdrawal threshold at 30 to 300 umol/kg, ip relative to contralateral paw; format: functional; method in brief: as §3
[12] = Volume of distribution at terminal phase in rat at 5 umol/kg, iv; format: ADME, organism-based; conditions: in vivo, read-out: Vbeta; method in brief: as §2
[13] = test system: Rattus norvegicus; test: Tmax in rat at 5 umol/kg, ip; format: ADME, organism-based; conditions: in vivo; method in brief: as §2

SMILES	IC50 [1] [µM]	IC50 [2] [µM]	further results
O=C(NNc1cccc2cnccc12)C12CC3CC(CC(C3)C1)C2	0.151	0.0339	–
CC1CCC(C)(C(=O)NNc2cccc3ncccc23)C1(C)C (stereo not drawn)	0.123	0.0275	–
Cc1ccccc1NNC(=O)C12CC3CC(CC(C3)C1)C2	0.0282	0.0117	–
O=C(NNc1cccc2nc(Cl)ccc12)C12CC3CC(CC(C3)C1)C2	0.174	0.0513	–
O=C(NNc1cccc2ncccc12)C12CC3CC(CC(O)(C3)C1)C2	2.24	0.275	–
Cc1ccccc1NNC(=O)C1(c2ccccc2)CCCC1	0.151	0.132	–
O=C(NNc1ccccc1Cl)C12CC3CC(CC(C3)C1)C2	0.0339	0.0115	–
O=C(NNc1cccnc1)C12CC3CC(CC(C3)C1)C2	0.977	0.832	–
O=C(NNc1cccc2ncccc12)C1(c2ccc(F)cc2)CCCCC1	0.174	0.0708	–
CCC12CC3CC(C1)CC(C(=O)NNc1cccc4ncccc14)(C3)C2	0.145	0.0229	–
O=C(NNc1cccc2ncccc12)C12CC3CC(CC(C3)C1)C2	0.0447	0.0102	t1/2 [3]: 36 min; IC50 [4]: 0.00501 µM; bioavailability [5]: 42%; AUC [6]: 0.39 µg·h/mL; half-life [7]: 24 min; Cmax [8]: 0.44 µg/mL; ED50 [9]: 92 µmol/kg; AUC [10]: 0.94 µg·h/mL; Activity [11]: 68%; Vd [12]: 0.9 L/kg; Tmax [13]: 30 min
O=C(NNc1ccccn1)C12CC3CC(CC(C3)C1)C2	0.427	0.219	–
CC1(C)C2CCC1(C(=O)NNc1cccc3ncccc13)C(=O)C2 (stereo not drawn)	1.51	1.38	–
O=C(NNc1cccc2ncccc12)C1(c2cccc(F)c2)CCCCC1	0.257	0.141	–
O=C(NNc1ccc(Cl)cc1Cl)C12CC3CC(CC(C3)C1)C2	–	0.372	pIC50 ([1]; 1321-n1): > 5
O=C(NNc1cccc2ncccc12)C1(c2ccccc2F)CCCCC1	0.324	0.191	–
O=C(CC12CC3CC(CC(C3)C1)C2)NNc1cccc2ncccc12	0.603	0.0575	–
O=C(NNc1cccc(Cl)c1Cl)C12CC3CC(CC(C3)C1)C2	0.0513	0.0347	–

SMILES	IC50 [1] [µM]	IC50 [2] [µM]	further results
Cc1ccccc1NNC(=O)CCC(C)C	0.339	0.148	–
O=C(NNc1ccccc1F)C12CC3CC(CC(C3)C1)C2	0.204	0.0398	–
Cc1ccccc1NNC(=O)C1CCCCC1	0.245	0.174	–
Cc1ccc(C)c(NNC(=O)C23CC4CC(CC(C4)C2)C3)c1	0.135	0.0575	–
O=C(NNc1ccccc1)C12CC3CC(CC(C3)C1)C2	0.275	0.11	–
Cc1ccccc1NNC(=O)C1CCCCCC1	0.049	0.0339	–
CCCCCCC(=O)NNc1ccccc1C	0.195	0.407	–
O=C(NNc1cccc2ncccc12)C12CC3CC(CC1C3)C2	0.0525	0.0275	IC50 [4]: 0.158 µM
O=C(NNc1cccc(F)c1)C12CC3CC(CC(C3)C1)C2	0.468	0.324	–
O=C(NNc1ccc(F)cc1)C12CC3CC(CC(C3)C1)C2	1.07	0.282	–
O=C(NNc1cccc2ncccc12)C12CC3CC(CC(Cl)(C3)C1)C2	0.0355	0.0102	IC50 [4]: < 0.001 µM
COc1ccc(NNC(=O)C23CC4CC(CC(C4)C2)C3)cc1	2.45	0.977	–
Cc1ccccc1NNC(=O)C1(C)CCCCC1	0.148	0.0708	–
CC1(C)C(C(=O)NNc2cccc3ncccc23)C1(C)C	0.155	0.2	–
COc1ccc(C2(C(=O)NNc3cccc4ncccc34)CCCCC2)cc1	0.0513	0.0525	–
Cc1ccccc1NNC(=O)CC1CCCCC1	0.151	0.0389	–
CC1(C(=O)NNc2cccc3ncccc23)CC2C=CC1C2 (stereo not drawn)	0.0316	0.0186	–
